Published values collected from several papers.
Lines come from different studies, so protocols differ. Values after ≈ are worked out from the molar mass of the structure shown.
Organism: Candida albicans

Compound | observed | strain | time | quantity | result
Cc1cc(Cc2ccc(Cl)cc2)n(O)c(=O)c1 | microbial growth | ATCC90028 | – | MIC80 | 1.7 µM (≈ 0.424 µg/mL)
NOCC(=O)O | microbial growth | 28A | – | MIC | 1000 µg/mL
C[C@@H]1[C@H](O)[C@@H](C)/C=C/C=C/C=C/C=C/C=C/C=C/C=C/[C@H](O[C@@H]2O[C@H](C)[C@@H](O)[C@H](N)[C@@H]2O)C[C@@H]2O[C@](O)(C[C@@H](O)C[C@@H](O)[C@H](O)CC[C@@H](O)C[C@@H](O)CC(=O)O[C@H]1C)C[C@H](O)[C@H]2C(=O)O | microbial growth | ATCC90028 | – | IC50 | 0.13 µg/mL (≈ 0.141 µM)
C=C1C(=O)O[C@@H](CCCCCCCCCCCCC)[C@@H]1C(=O)O | microbial growth | 28A | – | MIC | 64 µg/mL
O=C(NCc1ccc2c(c1)OCO2)c1ccc(Br)cc1F | microbial growth | ATCC10231 | 72 h | MIC | > 200 µM
Cc1cc(CC2CCCCC2)n(O)c(=O)c1 | microbial growth | ATCC90028 | – | MIC80 | 1.5 µM (≈ 0.332 µg/mL)
OC(Cn1cncn1)(Cn1cncn1)c1ccc(F)cc1F | microbial killing | – | – | MFC | 0.04 µg/mL (≈ 0.131 µM)
CCCCCOc1ccc(-c2cc(-c3ccc(C(=O)N[C@H]4C[C@@H](O)[C@@H](O)NC(=O)[C@@H]5[C@@H](O)[C@@H](C)CN5C(=O)[C@H]([C@H](O)CC(N)=O)NC(=O)[C@H]([C@H](O)[C@@H](O)c5ccc(O)c(OS(=O)(=O)O)c5)NC(=O)[C@@H]5C[C@@H](O)CN5C(=O)[C@H]([C@@H](C)O)NC4=O)cc3)no2)cc1 | microbial growth | – | – | MIC50 | 0.01 µg/mL (≈ 0.00787 µM)
COc1ccccc1Cc1cc(C)cc(=O)n1O | microbial growth | ATCC90028 | – | MIC80 | 2.7 µM (≈ 0.662 µg/mL)
